Experimental data: ChEMBL document CHEMBL1134325, “Diaminoindanes as microsomal triglyceride transfer protein inhibitors” (J Med Chem, 2001)
Blank lines part the entries; values can stand above or below the compound they belong to.

Key:
[1] = molecular target: T1, Microsomal triglyceride transfer protein large subunit (Homo sapiens, UniProt P55157); test: In vitro inhibitory activity against MTP using MTP transfer assay
T1 sequence (P55157 whole entry): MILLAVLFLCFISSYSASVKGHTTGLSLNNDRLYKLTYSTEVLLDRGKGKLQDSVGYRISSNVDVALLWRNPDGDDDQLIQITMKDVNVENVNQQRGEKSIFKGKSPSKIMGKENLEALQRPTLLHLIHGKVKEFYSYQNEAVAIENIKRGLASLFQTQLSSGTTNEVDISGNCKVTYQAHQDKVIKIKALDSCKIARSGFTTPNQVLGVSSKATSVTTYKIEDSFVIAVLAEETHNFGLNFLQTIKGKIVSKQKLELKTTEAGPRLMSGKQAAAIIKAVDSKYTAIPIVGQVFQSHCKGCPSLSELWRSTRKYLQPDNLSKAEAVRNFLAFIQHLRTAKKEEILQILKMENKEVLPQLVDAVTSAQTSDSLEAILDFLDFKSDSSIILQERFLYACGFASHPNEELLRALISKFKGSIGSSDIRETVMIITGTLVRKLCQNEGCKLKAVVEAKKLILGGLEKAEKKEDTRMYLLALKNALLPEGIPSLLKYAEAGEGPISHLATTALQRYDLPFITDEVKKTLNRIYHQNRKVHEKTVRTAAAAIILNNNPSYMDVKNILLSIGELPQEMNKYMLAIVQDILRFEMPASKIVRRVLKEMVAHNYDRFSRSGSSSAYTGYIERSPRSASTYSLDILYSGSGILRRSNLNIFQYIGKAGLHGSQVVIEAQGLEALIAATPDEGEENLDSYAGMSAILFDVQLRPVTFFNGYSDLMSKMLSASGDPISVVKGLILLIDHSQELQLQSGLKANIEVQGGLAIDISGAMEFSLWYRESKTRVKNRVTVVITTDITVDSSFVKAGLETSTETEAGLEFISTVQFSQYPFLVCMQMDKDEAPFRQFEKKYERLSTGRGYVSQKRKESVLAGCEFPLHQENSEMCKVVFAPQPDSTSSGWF

[2] = tested on: Rattus norvegicus; test: Inhibition of total cholesterol in normolipidemic rats after 2 hr of 50 mg/kg oral dosing; type: functional
In short: (§1)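 Overnight-fasted normolipidemic rats received a single oral dose in cornstarch vehicle. Blood was drawn at 2, 6 and 24 h post-dose and assayed for triglycerides and total cholesterol, with free access to food after the 6 h sample. Value is mean percent inhibition versus a separate vehicle-treated group, unpaired t test p < 0.05, NS = no significant change, N = 6.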

[3] = tested on: Rattus norvegicus; test: Inhibition of total cholesterol in normolipidemic rats after 6 hr of 50 mg/kg oral dosing; type: functional; in short: as §1
[4] = tested on: Rattus norvegicus; test: Inhibition of total cholesterol in normolipidemic rats after 24 hr of 50 mg/kg oral dosing; no significant change; type: functional, organism-based; design: dose 50 mg/kg; in short: as §1
[5] = tested on: Rattus norvegicus; test: Inhibition of plasma triglycerides in normolipidemic rats after 24 h of 50 mg/kg oral dosing; no significant change; type: functional, organism-based; design: dose 50 mg/kg; in short: as §1
[6] = tested on: Rattus norvegicus; test: Inhibition of plasma triglycerides in normolipidemic rats after 2 hr of 50 mg/kg oral dosing; type: functional; in short: as §1
[7] = tested on: Rattus norvegicus; test: Inhibition of plasma triglycerides in normolipidemic rats after 6 hr of 50 mg/kg oral dosing; type: functional; in short: as §1
[8] = tested on: Rattus norvegicus; test: Inhibition of plasma triglycerides in normolipidemic rats after 2 hr of 50 mg/kg oral dosing; no significant change; type: functional, organism-based; design: dose 50 mg/kg; in short: as §1
[9] = tested on: Rattus norvegicus; test: Inhibition of total cholesterol in normolipidemic rats after 2 hr of 50 mg/kg oral dosing; no significant change; type: functional, organism-based; design: dose 50 mg/kg; in short: as §1
[10] = tested on: Rattus norvegicus; test: Inhibition of plasma triglycerides in normolipidemic rats after 6 h of […] mg/kg oral dosing; no significant change; type: functional, organism-based; design: dose 50 mg/kg
[11] = tested on: Rattus norvegicus; test: Inhibition of total cholesterol in normolipidemic rats after 6 h of […] mg/kg oral dosing; no significant change; type: functional, organism-based; design: dose 50 mg/kg
[12] = tested on: Rattus norvegicus; test: Inhibition of total cholesterol in normolipidemic rats after 24 hr of 50 mg/kg oral dosing; type: functional; in short: as §1
[13] = tested on: Rattus norvegicus; test: Inhibition of plasma triglycerides in normolipidemic rats after 24 hr of 50 mg/kg oral dosing; type: functional; in short: as §1

IC50 [1]: 240 nM
SMILES: Cc1cccc(C(=O)Nc2ccc3c(c2)CC(NS(=O)(=O)c2ccccc2)C3)c1-c1ccc(F)cc1 (centres undefined)

IC50 [1]: 500 nM
SMILES: Cc1cccc(C(=O)Nc2ccc3c(c2)CC(CNS(C)(=O)=O)C3)c1-c1ccc(Cl)cc1 (centres undefined)

IC50 [1]: 34 nM
SMILES: Cc1cccc(C(=O)Nc2ccc3c(c2)C[C@H](NS(C)(=O)=O)C3)c1-c1ccc(C(F)(F)F)cc1
Reduction [2]: 27%
Reduction [3]: 42%
NS [4]: no significant change
NS [5]: no significant change
Reduction [6]: 74%
Reduction [7]: 68%

IC50 [1]: 650 nM
SMILES: O=C(Nc1ccc2c(c1)C[C@@H](NS(=O)(=O)c1ccccc1)C2)c1ccccc1-c1ccc(C(F)(F)F)cc1
NS [8]: no significant change
NS [4]: no significant change
NS [9]: no significant change
NS [5]: no significant change
NS [10]: no significant change
NS [11]: no significant change

IC50 [1]: 93 nM
SMILES: Cc1ccc(-c2c(C)cccc2C(=O)Nc2ccc3c(c2)CC(NS(=O)(=O)c2ccccc2)C3)cc1 (centres undefined)

IC50 [1]: 140 nM
SMILES: Cc1cccc(C(=O)Nc2ccc3c(c2)CCC(NS(=O)(=O)c2cccs2)CC3)c1-c1ccc(C(F)(F)F)cc1 (centres undefined)

IC50 [1]: 110 nM
SMILES: COc1cccc(C(=O)Nc2ccc3c(c2)CC(NS(=O)(=O)c2ccccc2)C3)c1-c1ccc(Cl)cc1 (centres undefined)

IC50 [1]: 24 nM
SMILES: COC(=O)NCC1Cc2ccc(NC(=O)c3cccc(C)c3-c3ccc(C(F)(F)F)cc3)cc2C1 (centres undefined)
NS [4]: no significant change
NS [9]: no significant change
NS [5]: no significant change
NS [10]: no significant change
NS [11]: no significant change
Reduction [6]: 49%

IC50 [1]: 120 nM
SMILES: Cc1cccc(C(=O)Nc2ccc3c(c2)CC(NS(=O)(=O)c2cccs2)C3)c1-c1ccc(Cl)cc1 (centres undefined)

IC50 [1]: 90 nM
SMILES: Cc1cccc(C(=O)Nc2ccc3c(c2)CCC(NS(C)(=O)=O)CC3)c1-c1ccc(Cl)cc1 (centres undefined)

IC50 [1]: 80 nM
SMILES: CC(=O)NC1Cc2ccc(NC(=O)c3ccccc3-c3ccc(C(F)(F)F)cc3)cc2C1 (centres undefined)

IC50 [1]: 70 nM
SMILES: COc1cccc(C(=O)Nc2ccc3c(c2)CC(NS(C)(=O)=O)C3)c1-c1ccc(Cl)cc1 (centres undefined)

IC50 [1]: 70 nM
SMILES: COC(=O)N[C@H]1Cc2ccc(NC(=O)c3cc(C)cc(C)c3-c3ccc(C(F)(F)F)cc3)cc2C1

IC50 [1]: 100 nM
SMILES: COC(=O)NCC1Cc2ccc(NC(=O)c3cccc(C)c3-c3ccc(Cl)cc3)cc2C1 (centres undefined)

IC50 [1]: 50 nM
SMILES: COC(=O)N[C@H]1Cc2ccc(NC(=O)c3cccc(C(F)(F)F)c3-c3ccc(C(F)(F)F)cc3)cc2C1

IC50 [1]: 4800 nM
SMILES: O=C(Nc1ccc2c(c1)CC(NCc1ccccc1)C2)c1ccccc1-c1ccc(C(F)(F)F)cc1 (centres undefined)

IC50 [1]: 120 nM
SMILES: COC(=O)NC1Cc2ccc(NC(=O)c3cc(C)cc(C)c3-c3ccc(Cl)cc3)cc2C1 (centres undefined)

IC50 [1]: 50 nM
SMILES: Cc1cccc(C(=O)Nc2ccc3c(c2)CC(NS(=O)(=O)c2cccs2)C3)c1-c1ccc(F)cc1 (centres undefined)

IC50 [1]: 105 nM
SMILES: O=C(Nc1ccc2c(c1)CC(NS(=O)(=O)c1ccccc1)C2)c1ccccc1-c1ccc(C(F)(F)F)cc1 (centres undefined)
Reduction [2]: 21%
NS [4]: no significant change
NS [5]: no significant change
NS [11]: no significant change
Reduction [6]: 57%
Reduction [7]: 30%

IC50 [1]: > 1000 nM
SMILES: O=C(NC1Cc2ccc(NC(=O)c3ccccc3-c3ccc(C(F)(F)F)cc3)cc2C1)c1ccccc1 (centres undefined)

IC50 [1]: 120 nM
SMILES: Cc1cccc(C(=O)Nc2ccc3c(c2)CC(NS(=O)(=O)c2ccccc2)C3)c1-c1ccc(C#N)cc1 (centres undefined)

IC50 [1]: 80 nM
SMILES: Cc1cccc(C(=O)Nc2ccc3c(c2)CCC(NS(C)(=O)=O)CC3)c1-c1ccc(C(F)(F)F)cc1 (centres undefined)
Reduction [2]: 29%
Reduction [3]: 41%
NS [5]: no significant change
Reduction [12]: 17%
Reduction [6]: 81%
Reduction [7]: 53%

IC50 [1]: 100 nM
SMILES: Cc1cccc(C(=O)Nc2ccc3c(c2)CC(NS(C)(=O)=O)C3)c1-c1ccc(Cl)cc1 (centres undefined)

IC50 [1]: 410 nM
SMILES: COC(=O)N[C@H]1Cc2ccc(NC(=O)c3cc(C(F)(F)F)ccc3-c3ccc(C(F)(F)F)cc3)cc2C1

IC50 [1]: 68 nM
SMILES: COC(=O)N[C@H]1Cc2ccc(NC(=O)c3ccccc3-c3ccc(C(F)(F)F)cc3)cc2C1
Reduction [2]: 20%
Reduction [3]: 39%
NS [4]: no significant change
NS [5]: no significant change
Reduction [6]: 69%
Reduction [7]: 74%

IC50 [1]: 20 nM
SMILES: COC(=O)NC1CCc2ccc(NC(=O)c3cc(C)cc(C)c3-c3ccc(C(F)(F)F)cc3)cc2CC1 (centres undefined)
Reduction [2]: 17%
Reduction [13]: 36%
Reduction [3]: 21%
Reduction [12]: 22%
Reduction [6]: 73%
Reduction [7]: 44%

IC50 [1]: 80 nM
SMILES: CN(C)C(=O)NC1Cc2ccc(NC(=O)c3ccccc3-c3ccc(C(F)(F)F)cc3)cc2C1 (centres undefined)

IC50 [1]: 110 nM
SMILES: COC(=O)N[C@@H]1Cc2ccc(NC(=O)c3ccccc3-c3ccc(C(F)(F)F)cc3)cc2C1

IC50 [1]: 14 nM
SMILES: Cc1cccc(C(=O)Nc2ccc3c(c2)CC(CNS(=O)(=O)c2cccs2)C3)c1-c1ccc(C(F)(F)F)cc1 (centres undefined)

IC50 [1]: 710 nM
SMILES: O=C(Nc1ccc2c(c1)CC(NS(=O)(=O)c1ccccc1)C2)c1ccccc1-c1ccccc1 (centres undefined)

IC50 [1]: 80 nM
SMILES: COC(=O)NC1CCc2ccc(NC(=O)c3cccc(C)c3-c3ccc(Cl)cc3)cc2CC1 (centres undefined)

IC50 [1]: 180 nM
SMILES: Cc1cc(C)c(-c2ccc(C(F)(F)F)cc2)c(C(=O)Nc2ccc3c(c2)C[C@@H](NS(=O)(=O)c2cccs2)C3)c1
Reduction [2]: 33%
Reduction [3]: 46%
NS [4]: no significant change
NS [5]: no significant change
Reduction [6]: 79%
Reduction [7]: 68%

IC50 [1]: 120 nM
SMILES: CS(=O)(=O)NC1Cc2ccc(NC(=O)c3ccccc3-c3ccc(C(F)(F)F)cc3)cc2C1 (centres undefined)

IC50 [1]: 204 nM
SMILES: Cc1cccc(C(=O)Nc2ccc3c(c2)C[C@@H](NS(C)(=O)=O)C3)c1-c1ccc(C(F)(F)F)cc1
Reduction [2]: 12%
Reduction [3]: 15%
NS [4]: no significant change
NS [5]: no significant change
Reduction [6]: 33%
Reduction [7]: 33%

IC50 [1]: 40 nM
SMILES: COC(=O)NCC1Cc2ccc(NC(=O)c3cc(C)cc(C)c3-c3ccc(C(F)(F)F)cc3)cc2C1 (centres undefined)

IC50 [1]: 100 nM
SMILES: Cc1cccc(C(=O)Nc2ccc3c(c2)CC(NS(=O)(=O)c2ccccc2)C3)c1-c1ccc(Cl)cc1 (centres undefined)

IC50 [1]: 150 nM
SMILES: Cc1cccc(C(=O)Nc2ccc3c(c2)CC(CNS(C)(=O)=O)C3)c1-c1ccc(C(F)(F)F)cc1 (centres undefined)

IC50 [1]: 170 nM
SMILES: Cc1cccc(C(=O)Nc2ccc3c(c2)CC(NS(C)(=O)=O)C3)c1-c1ccc(F)cc1 (centres undefined)

IC50 [1]: 1000 nM
SMILES: COC(=O)N1CCN([C@@H]2Cc3ccc(NC(=O)c4cccc(C)c4-c4ccc(C(F)(F)F)cc4)cc3C2)CC1
Reduction [2]: 23%
Reduction [3]: 20%
NS [4]: no significant change
NS [5]: no significant change
NS [10]: no significant change
Reduction [6]: 58%

IC50 [1]: 90 nM
SMILES: COC(=O)N[C@@H]1Cc2ccc(NC(=O)c3cc(C)cc(C)c3-c3ccc(C(F)(F)F)cc3)cc2C1

IC50 [1]: 20 nM
SMILES: Cc1cc(C)c(-c2ccc(C(F)(F)F)cc2)c(C(=O)Nc2ccc3c(c2)C[C@H](NS(=O)(=O)c2cccs2)C3)c1
Reduction [2]: 21%
Reduction [13]: 46%
Reduction [3]: 34%
Reduction [12]: 47%
Reduction [6]: 77%
Reduction [7]: 48%

IC50 [1]: 20 nM
SMILES: COC(=O)NC1CCc2ccc(NC(=O)c3cccc(C)c3-c3ccc(C(F)(F)F)cc3)cc2CC1 (centres undefined)
Reduction [2]: 20%
Reduction [3]: 20%
NS [4]: no significant change
NS [5]: no significant change
NS [10]: no significant change
Reduction [6]: 39%
